The source made the active and inactive calls. No cut-off for these calls is given here.
Tests used:
[1] = Binding affinity to FAM-labeled 5'-biotin-d[TATAGCTATA-HEG-TATAGCTATA]- 3' duplex DNA (unknown origin) by microscale thermophoresis assay
Summary of the method: (§1)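 Microscale thermophoresis with DNA held constant at 1 µM. Compound serially diluted 3:4 from 10 µM over 12 points. Samples run in standard glass capillaries with LED and laser power both at 20%. KD derived by fitting.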

MCF7 = test: Binding affinity to wild type PDGFRbeta promoter (unknown origin) in human MCF7 cells assessed as down regulation of PDGFRbeta mRNA expression at 1.25 to 20 uM after 12 hrs by RT-PCR analysis; assay type: cell-based; conditions: dose 1.25-20 µM
Quadruplex DNA [2] = test: Binding affinity to 5'-FAM-GGGAGAAGGGGGGGCGGCGGGGCAGGGAGGGTGGAC-TAMRA-3' G4-quadruplex DNA (unknown origin) assessed as stabilization G4-quadruplex structure by measuring increase in I585/I518 ratio by FRET assay; assay type: nucleic-acid assay; conditions: dose 2-10 equiv
Summary of the method: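 FRET probe dual-labelled FAM/TAMRA, annealed, 10 µM in 10 mM Tris-HCl pH 7.4 with 10 mM KCl; compound added in equal volume. Emission 500–700 nm recorded, corrected for compound signal in the same buffer; I585/I518 ratio compared.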

[3] = Binding affinity to FAM-labeled 5'-biotin-d [GCGTCCACCCTCCCTGCCCCGCCGCCCCCCCITCTCCCAGC]-3' i-motif DNA (unknown origin) by microscale thermophoresis assay; summary of the method: as §1
Quadruplex DNA [4] = test: Binding affinity to FAM-labeled 5'-biotin-d [GCTGGGAGAAGGGGGGGCGGCGGGGCAGGGAGGGTGGACGC]-3' G4-quadruplex DNA (unknown origin) by microscale thermophoresis assay; assay type: nucleic-acid assay; summary of the method: as §1
[5] = Binding affinity to 5'-FAM-GCGTCCACCCTCCCTGCCCCGCCGCCCCCCCTTCTCCCAGC-TAMRA-3' i-motif DNA (unknown origin) assessed as unfolding i-motif structure by measuring reduction in I585/I518 ratio at 2 to 10 equiv by FRET assay; conditions: dose 2-10 equiv
Summary of the method: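 FRET probe dual-labelled FAM donor/TAMRA acceptor, annealed, 10 µM in 30 mM BPES buffer with 1 mM EDTA, 100 mM KCl; compound added in equal volume. Emission 500–700 nm recorded, corrected for compound signal in the same buffer; I585/I518 ratio compared. The i-motif forms at pH 6.2 and unfolds at pH 6.4.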

[6] = Binding affinity to 5'-biotin-d [GCGTCCACCCTCCCTGCCCCGCCGCCCCCCCITCTCCCAGC]-3' i-motif DNA (unknown origin) assessed as change in melting temperature at 10 uM by CD spectroscopy
Summary of the method: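 Oligomer 2 µM in BPES buffer pH 5.5, heated to 95 °C for 5 min, cooled slowly and held at 4 °C overnight. Ligand 10 µM. CD ellipticity followed at 288 nm from 25–95 °C (1 mm cuvette); Tm derived, ΔTm against DNA alone.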

Quadruplex DNA [7] = test: Binding affinity to 5'-biotin-d [GCTGGGAGAAGGGGGGGCGGCGGGGCAGGGAGGGTGGACGC]-3' G4-quadruplex DNA (unknown origin) assessed as change in melting temperature at 10 uM by CD spectroscopy; assay type: nucleic-acid assay
Summary of the method: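 Oligomer 2 µM in Tris-HCl pH 7.4, annealed (95 °C for 5 min, slow cooling, 4 °C overnight). Ligand 10 µM. CD ellipticity followed at 263 nm over 25–95 °C; ΔTm taken against DNA alone.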

SMILES: C[n+]1ccc(-c2c3nc(c(-c4cc[n+](C)cc4)c4ccc([nH]4)c(-c4cc[n+](C)cc4)c4ccc([nH]4)c(-c4cc[n+](C)cc4)c4nc2C=C4)C=C3)cc1 [TMPYP4]
- Kd [1]: 1310 µM
- Activity (MCF7): Dose-dependent effect
- Activity (Quadruplex DNA [2]): Dose-dependent effect
- Kd [3]: 463 µM
- Kd (Quadruplex DNA [4]): 3.96 µM
- Activity [5]: inactive
- ΔTm [6]: 0.11 °C
- ΔTm (Quadruplex DNA [7]): > 20 °C

Source: ChEMBL document CHEMBL4715918, “Syntheses and evaluation of acridone-naphthalimide derivatives for regulating oncogene PDGFR-β expression” (Bioorg Med Chem, 2021)
